In ChEMBL document CHEMBL1152975, “Design and synthesis of orally bioavailable serum and glucocorticoid-regulated kinase 1 (SGK1) inhibitors” (Bioorg Med Chem Lett, 2009):

Legend:
[1] = molecular target: T1, Serine/threonine-protein kinase Sgk1 (Homo sapiens, UniProt O00141); assay: Inhibition of SGK1 by fluorescence polarization assay
T1 sequence (O00141 whole entry): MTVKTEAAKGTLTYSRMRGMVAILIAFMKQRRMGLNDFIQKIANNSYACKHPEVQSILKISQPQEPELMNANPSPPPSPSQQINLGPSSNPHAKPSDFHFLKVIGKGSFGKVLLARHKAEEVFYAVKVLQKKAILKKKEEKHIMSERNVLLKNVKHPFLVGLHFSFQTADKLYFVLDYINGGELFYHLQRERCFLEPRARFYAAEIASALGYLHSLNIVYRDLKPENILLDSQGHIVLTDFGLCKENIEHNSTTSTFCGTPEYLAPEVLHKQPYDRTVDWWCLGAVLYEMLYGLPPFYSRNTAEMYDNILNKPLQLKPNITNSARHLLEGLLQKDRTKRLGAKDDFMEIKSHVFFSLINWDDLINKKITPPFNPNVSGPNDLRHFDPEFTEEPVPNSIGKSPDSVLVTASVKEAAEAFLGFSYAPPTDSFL

[2] = molecular target: T1, Serine/threonine-protein kinase Sgk1; assay: Inhibition of SGK1-mediated epithelial sodium channel activity in human M-1 cells assessed as short circuit current by whole cell electrophysiological transepithelial experiment; assay type: cell-based
[3] = Plasma clearance in rat by discrete study; assay type: ADME, organism-based
In short: (§1)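 Each compound was dosed on its own (discrete study) to rats, iv and orally. Clearance, Vdss and terminal half-life come from the iv arm; oral AUC0–t and dose-normalized AUC0–t come from the oral arm.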

[4] = Volume of distribution at steady state in rat by discrete study; assay type: ADME, organism-based; conditions: in vivo, read-out: Vdss; in short: as §1
[5] = Terminal half life in iv dosed rat by discrete study; assay type: ADME, organism-based; conditions: in vivo, read-out: beta t1/2; in short: as §1
[6] = AUC (0 to t) in po dosed rat by discrete study; assay type: ADME, organism-based; conditions: plasma; in short: as §1
Rattus norvegicus [7] = assay: Dose normalized AUC (0 to t) in po dosed rat by discrete study; assay type: ADME, organism-based; conditions: in vivo; in short: as §1
[8] = Plasma clearance in rat by cassette dosing; assay type: ADME, organism-based
In short: (§2)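 Rats were given a cassette of four compounds as one mixture, dosed iv and orally. Clearance, Vdss and terminal half-life come from the iv arm; oral AUC0–t and dose-normalized AUC0–t come from the oral arm.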

[9] = Volume of distribution at steady state in rat by cassette dosing; assay type: ADME, organism-based; conditions: in vivo, read-out: Vdss; in short: as §2
[10] = Terminal half life in iv dosed rat by cassette dosing; assay type: ADME, organism-based; conditions: in vivo, read-out: beta t1/2; in short: as §2
[11] = AUC (0 to t) in po dosed rat by cassette dosing; assay type: ADME, organism-based; conditions: plasma; in short: as §2
Rattus norvegicus [12] = assay: Dose normalized AUC (0 to t) in po dosed rat by cassette dosing; assay type: ADME, organism-based; conditions: in vivo; in short: as §2
[13] = Dissociation constant, pKa of the compound; assay type: physicochemical

Compound | IC50 [1] [µM] | IC50 [2] [µM] | clearance [8] [mL/min/kg] | Vd [9] [L/kg] | half-life [10] [h] | AUC(0-t) [11] [ng·h/mL] | AUC (Rattus norvegicus [12]) [ng·h/mL/mg/kg] | further results
CC(C)(C(=O)O)c1ccc(-c2c[nH]c3ncc(-c4ccccc4)cc23)cc1 | 0.05 | 1.46 |  |  |  |  |  | 
O=C(O)Cc1ccc(-c2c[nH]c3ncc(-c4ccc5ccccc5c4)cc23)cc1 |  | 0.88 |  |  |  |  |  | clearance [3]: 21.3 mL/min/kg; Vd [4]: 1.3 L/kg; half-life [5]: 4.22 h; AUC(0-t) [6]: 467 ng·h/mL; AUC (Rattus norvegicus [7]): 225 ng·h/mL/mg/kg
CCc1cc(-c2c[nH]c3ncc(-c4ccccc4)cc23)ccc1C(=O)O | 0.02 | 0.71 | 9.4 | 0.43 | 1.62 | 1500 | 600 | 
O=C(O)c1ccc(-c2c[nH]c3ncc(-c4ccccc4)cc23)cc1 |  | 1.3 |  |  |  |  |  | pKa [13]: 4.2; clearance [3]: 64.4 mL/min/kg; Vd [4]: 8.8 L/kg; half-life [5]: 9.4 h; AUC(0-t) [6]: 392 ng·h/mL; AUC (Rattus norvegicus [7]): 154 ng·h/mL/mg/kg
NCc1ccc(-c2c[nH]c3ncc(-c4ccccc4)cc23)cc1 | 0.4 |  |  |  |  |  |  | 
CC(C(=O)O)c1ccc(-c2c[nH]c3ncc(-c4ccc5ccccc5c4)cc23)cc1 (centres undefined) | 0.125 |  |  |  |  |  |  | 
CC(=O)c1ccc(-c2c[nH]c3ncc(-c4ccccc4)cc23)cc1 | 5 |  |  |  |  |  |  | 
CC(C)(C(=O)O)c1ccc(-c2c[nH]c3ncc(-c4ccc5ccccc5c4)cc23)cc1 | 0.063 | 0.87 | 4.32 | 0.67 | 4.4 | 4170 | 2100 | 
CC(C)(C(=O)O)c1ccc(-c2c[nH]c3ncc(-c4cccc(C#N)c4)cc23)cc1 | 0.04 | 2 | 6.56 | 2.5 | 8.13 | 1910 | 905 | 
CC(C)Cc1cc(-c2c[nH]c3ncc(-c4ccccc4)cc23)ccc1C(=O)O | 0.005 | 0.58 | 21.9 | 0.62 | 1.17 | 373 | 176 | 
c1ccc(-c2cnc3[nH]cc(-c4ccc(-c5nnn[nH]5)cc4)c3c2)cc1 | 0.16 |  |  |  |  |  |  | pKa [13]: 4.9
COC(=O)c1ccc(-c2c[nH]c3ncc(-c4ccccc4)cc23)cc1 | 3.16 |  |  |  |  |  |  | 
O=C(O)c1ccc(-c2c[nH]c3ncc(-c4ccccc4)cc23)cc1C1CCCC1 [GSK-650394] |  |  | 25.7 | 0.77 | 1.58 | 313 | 134 | 
